Measurements as given in ChEMBL document CHEMBL6092128, “2-Aryl-1-hydroxyimidazoles possessing antiviral activity against a wide range of orthopoxviruses, including the variola virus” (RSC Med Chem, 2024).

What was measured:
[1] = system: Vaccinia virus; assay: Antiviral activity against Vaccinia virus Copenhagen infected in African green monkey Vero cells assessed as inhibition of virus-induced cytotoxicity incubated for 4 days by neutral red dye uptake based spectrophotometric analysis; assay type: functional, organism-based, Orthopoxvirus vaccinia
[2] = Cytotoxicity against African green monkey Vero cells assessed as cell destruction incubated for 4 days by neutral red dye uptake based spectrophotometric analysis; assay type: toxicity; settings: chlorocebus sabaeus, time 4 day
Outline: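 Uninfected confluent Vero monolayers in DMEM with 2% FBS were exposed to 3-fold compound dilutions, final 300 to 0.14 μg mL−1 (some from 600), in triplicate rows for 4 days at 37 °C. Viable cells were measured by neutral red uptake (1.5 h), acid phosphate/ethanol extraction and OD 490 nm. CC50 was taken from semilog concentration–OD curves and recalculated to μM.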

[3] = Selectivity index, ratio of CC50 for cytotoxicity against African green monkey Vero cells to IC50 for antiviral activity against Vaccinia virus Copenhagen infected in African green monkey Vero cells; assay type: toxicity, cell-based; settings: read-out: Ratio CC50/IC50
[4] = system: Cowpox virus; assay: Antiviral activity against Cowpox virus Grishak infected in African green monkey Vero cells assessed as inhibition of virus-induced cytotoxicity incubated for 4 days by neutral red dye uptake based spectrophotometric analysis; assay type: functional, organism-based; settings: 96 h
[5] = Selectivity index, ratio of CC50 for cytotoxicity against African green monkey Vero cells to IC50 for antiviral activity against Cowpox virus Grishak infected in African green monkey Vero cells; assay type: toxicity, cell-based; settings: read-out: Ratio CC50/IC50
[6] = system: Ectromelia virus; assay: Antiviral activity against Ectromelia virus K-1 infected in African green monkey Vero cells assessed as inhibition of virus-induced cytotoxicity incubated for 4 days by neutral red dye uptake based spectrophotometric analysis; assay type: functional, organism-based; settings: K-1, Vero, 96 h
[7] = Selectivity index, ratio of CC50 for cytotoxicity against African green monkey Vero cells to IC50 for antiviral activity against Ectromelia virus K-1 infected in African green monkey Vero cells; assay type: toxicity, cell-based; settings: read-out: Ratio CC50/IC50
[8] = system: Variola virus; assay: Antiviral activity against Variola virus India3a infected in African green monkey Vero cells assessed as inhibition of virus-induced cytotoxicity incubated for 4 days by neutral red dye uptake based spectrophotometric analysis; assay type: functional, organism-based; settings: 96 h
[9] = Selectivity index, ratio of CC50 for cytotoxicity against African green monkey Vero cells to IC50 for antiviral activity against Variola virus India3a infected in African green monkey Vero cells; assay type: toxicity, cell-based; settings: read-out: Ratio CC50/IC50
[10] = Orthopoxvirus vaccinia, Copenhagen, Vero, 96 h, read-out: IC50

| Compound | IC50 [1, 10] | CC50 at 96 h [2] | selectivity ratio [3] | IC50 [4] | selectivity ratio [5] | IC50 [6] | selectivity ratio [7] | IC50 [8] | selectivity ratio [9] | IC50 ([1]; vero) |
| --- | --- | --- | --- | --- | --- | --- | --- | --- | --- | --- |
| CC1(C)CC(=O)c2c(nc(-c3ccc([N+](=O)[O-])cc3)n2OCc2ccccc2Br)C1 | 2.91 µM | 100 µM | 34 | 29.1 µM | < 8 | 28.7 µM | < 8 | – | – | – |
| CC1(C)CC(=O)c2c(nc(-c3ccc([N+](=O)[O-])cc3)n2OCc2ccc(Cl)c(Cl)c2)C1 | 0.61 µM | 109 µM | 178 | 7.04 µM | 15 | 1.8 µM | 60 | – | – | – |
| CC1(C)CC(=O)c2c(nc(-c3ccc(C#N)cc3)n2O)C1 | 0.498 µM | 175 µM | 351 | 17.1 µM | 10 | 2.49 µM | 70 | 1.45 µM | 120 | – |
| CC(=O)c1c(C)n(C)c(-c2ccc([N+](=O)[O-])cc2)[n+]1[O-] | – | 2980 µM | – | – | – | – | – | – | – | Not_active |
| CC1(C)CC(=O)c2c(nc(-c3ccc([N+](=O)[O-])cc3)n2OCc2c(F)cccc2F)C1 | 1.22 µM | 51.7 µM | 43 | 7.39 µM | < 8 | 4.49 µM | 12 | – | – | – |
| COn1c(-c2ccc(C(F)(F)F)cc2)nc(C)c1C(C)=O | 5.9 µM | 176 µM | 30 | – | – | – | – | – | – | – |
| CC(=O)c1c(C)n(C)c(-c2ccc(C#N)cc2)[n+]1[O-] | – | 1510 µM | – | – | – | – | – | – | – | Not_active |
| Cn1c2c([n+]([O-])c1-c1ccc(C(F)(F)F)cc1)C(=O)CC(C)(C)C2 | 14.2 µM | 2080 µM | 146 | – | – | – | – | – | – | – |
| Nc1ccn(C[C@@H](CO)OCP(=O)(O)O)c(=O)n1 [CIDOFOVIR ANHYDROUS] | – | 1110 µM | 34 | 48.2 µM | 23 | 39.4 µM | 28 | 43.1 µM | 26 | – |
| O=C(NNC(=O)C1C2C=CC(C3CC23)C1C(=O)O)c1ccc(C(F)(F)F)cc1 (stereo unspecified) | 0.008 µM | – | 149000 | 0.009 µM | 133000 | 0.008 µM | 149000 | 0.008 µM | 149000 | – |
| CC1(C)CC(=O)c2c(nc(-c3ccc([N+](=O)[O-])cc3)n2OCc2ccccc2)C1 | 6.39 µM | 1160 µM | 182 | 78.2 µM | 15 | 30.9 µM | 38 | – | – | – |
| COc1ccc(-c2nc(C)c(C(C)=O)n2O)cc1 | 17.9 µM | 614 µM | 34 | – | – | – | – | – | – | – |
| CC1(C)CC(=O)c2c(n(Cc3ccccc3)c(-c3ccc([N+](=O)[O-])cc3)[n+]2[O-])C1 | 27.7 µM | 359 µM | 13 | – | – | – | – | – | – | – |
| COn1c(-c2ccc(N(C)C)cc2)nc(C)c1C(C)=O | 62.1 µM | 197 µM | < 8 | – | – | – | – | – | – | – |
| CC(=O)c1c(C)nc(-c2ccc(N(C)C)cc2)n1O | 12.9 µM | 299 µM | 23 | – | – | – | – | – | – | – |
| CC1(C)CC(=O)c2c(nc(-c3ccc([N+](=O)[O-])cc3)n2O)C1 | 0.133 µM | 142 µM | 1070 | 1.16 µM | 123 | 0.39 µM | 358 | 0.38 µM | 373 | – |
| COc1ccc(-c2nc(C)c(C(C)=O)n2OC)cc1 | 207 µM | 357 µM | < 8 | – | – | – | – | – | – | – |
| COn1c(-c2ccc(C#N)cc2)nc(C)c1C(C)=O | 228 µM | 1060 µM | < 8 | – | – | – | – | – | – | – |
| CC(=O)c1c(C)nc(-c2ccc(C#N)cc2)n1O | 1.12 µM | 84.6 µM | 76 | – | – | – | – | – | – | – |
| CC1(C)CC(=O)c2c(nc(-c3ccc(C(F)(F)F)cc3)n2O)C1 | 0.154 µM | 46.2 µM | 300 | 2.41 µM | 19 | 0.49 µM | 94 | 0.18 µM | 257 | – |
| COn1c(-c2ccc([N+](=O)[O-])cc2)nc(C)c1C(C)=O | 4.76 µM | 444 µM | 93 | 22.3 µM | 20 | 13.9 µM | 32 | – | – | – |
| Cn1c2c([n+]([O-])c1-c1ccc([N+](=O)[O-])cc1)C(=O)CC(C)(C)C2 | 183 µM | 2440 µM | 13 | – | – | – | – | – | – | – |
| Cc1ccc(C)c(COn2c(-c3ccc([N+](=O)[O-])cc3)nc3c2C(=O)CC(C)(C)C3)c1 | 1.34 µM | 105 µM | 79 | 32.3 µM | < 8 | 14.4 µM | < 8 | – | – | – |
| CC(=O)c1c(C)nc(-c2ccc(C(F)(F)F)cc2)n1O | 0.07 µM | 3.87 µM | 55 | – | – | – | – | – | – | – |
| COn1c(-c2ccc(C#N)cc2)nc2c1C(=O)CC(C)(C)C2 | 28.5 µM | 757 µM | 27 | – | – | – | – | – | – | – |
| COn1c(-c2ccc([N+](=O)[O-])cc2)nc2c1C(=O)CC(C)(C)C2 | 3.96 µM | 1150 µM | 291 | 17.9 µM | 65 | 12.5 µM | 92 | 3.96 µM | 291 | – |
| CC(=O)c1c(C)nc(-c2ccc([N+](=O)[O-])cc2)n1O | 0.651 µM | 28.3 µM | 44 | 5.9 µM | < 8 | 1.3 µM | 22 | – | – | – |
